Compound activity as filed in PubChem.
Only some compounds are listed: those with a hit (about 1% of all), similar ones and a draw of the others.
RAD52 inh: blocks human RAD52 DNA annealing. actives 0.46% (n = 360,000). recombinant RAD52 DNA annealing, FRET fluorescence. AID 651710. inhibition, % at 18.7 µM. P43351;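 active means every replicate showing at least 50% inhibition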
CAL PDZ FP-1: blocks peptide binding to human CAL PDZ domain | Q9HD26 | actives 0.02% (n = 330,000) | purified CAL PDZ, TMR-peptide fluorescence polarization, 1 h | AID 504414 | inhibition, % at 20 µM;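 active means highest replicate inhibition of at least 40%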;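 further: plate controls were DMSO neutral control wells for no effect and unlabeled competitor peptide control wells for full effect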
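Test system: purified CerCALP PDZ construct; Compound dosing: one concentration, 20 µM compound; Also added: TMR-labelled reporter peptide T*-PRC34 bound in PDZ groove; Read-out: inhibition from polarization loss; Controls: unlabelled peptide and DMSO controls; Signal: FP readout, S and P plane fluorescence; Incubation: 1 h at RT.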
ERp5 inh: inhibitors of human ERp5. Q15084. actives 0.05% (n = 350,000). inhibition, % at 9.99 µM. ERp5 insulin aggregation, absorbance 650 nm, 90 min;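 active means mean replicate inhibition above about 25%, with every replicate also reaching it, limit read from the data, passing the limit was not always enough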
Target sequence (Q15084 whole entry, looked up): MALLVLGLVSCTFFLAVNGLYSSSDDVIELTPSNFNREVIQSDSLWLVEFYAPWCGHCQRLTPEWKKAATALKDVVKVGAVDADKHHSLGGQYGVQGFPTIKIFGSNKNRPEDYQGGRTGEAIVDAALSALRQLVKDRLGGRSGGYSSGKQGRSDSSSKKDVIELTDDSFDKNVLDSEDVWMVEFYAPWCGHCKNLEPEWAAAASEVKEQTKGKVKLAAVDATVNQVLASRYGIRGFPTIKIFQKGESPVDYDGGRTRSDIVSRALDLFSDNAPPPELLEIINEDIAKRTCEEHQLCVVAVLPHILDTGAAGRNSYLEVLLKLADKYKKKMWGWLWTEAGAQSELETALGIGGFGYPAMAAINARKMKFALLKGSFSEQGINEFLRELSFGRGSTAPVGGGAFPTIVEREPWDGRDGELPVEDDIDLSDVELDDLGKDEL
PDI inh: inhibitors of human protein disulfide isomerase. AID 588391. PDI insulin aggregation turbidity, A650, 90 min. P07237. inhibition, % at 10 µM. actives 0.052% (n = 350,000);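 active means mean inhibition across replicates of 30% or more, whatever share of single replicates reach that level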
CAL PDZ FP-2: blocks peptide binding to the human CAL PDZ domain | Q9HD26 | purified CAL PDZ, TMR-peptide fluorescence polarization, 1 h | inhibition, % at 24.9 µM | actives 0.92% (n = 300,000) | AID 602252;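 active means mean inhibition of at least 30% with at least half of replicates also reaching 30%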;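 further: 0% = DMSO neutral control and 100% = excess unlabeled competitor peptide PRC23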
RAD54 branch: RAD54 (human) branch migration inhibition; inhibition, % at 10.4 µM; AID 602329; RAD54 Holliday junction branch migration, FAM/BHQ fluorescence; Q92698; actives 0.14% (n = 360,000);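 active means mean normalized replicate activity at least 40 and at least half of replicates scoring 40 or more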;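 further: 0% = median of neutral control wells and 100% = median of positive control wells; inhibitors cause a drop in the FAM fluorescence signal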
* = called active by the depositor; nt = no result given; ! = a repeat was not active.

SMILES | RAD52 inh | CAL PDZ FP-1 | ERp5 inh | PDI inh | CAL PDZ FP-2 | RAD54 branch
Cc1c(C(=O)N2CCCCC2)c(S(=O)(=O)N2CCC(C)CC2)c(C)n1C | 9 | -1 | -1 | 4 | 75* | 9
CCOC(=O)N1CCN(C(=O)c2ccc3c(c2)sc2nc(-c4ccc(OC)cc4)cn23)CC1 | -9 | -1 | 2 | 0 | 38* | -15
Nc1nnc(SCC(=O)c2ccc([N+](=O)[O-])cc2)s1 | -4 | 17 | 5 | 1 | 35* | 0
O=C(NCCc1ccccc1)C1CCN(C2CCN(Cc3ccco3)CC2)CC1 | -25 | 12 | 2 | -4 | 30* | 4
C[C@@H]1CCCCO[C@@H](CN(C)S(=O)(=O)c2cccs2)[C@H](C)CN([C@@H](C)CO)C(=O)c2cc(NS(=O)(=O)c3cn(C)cn3)ccc2O1 | 84* | nt | -1 | nt | nt | 2
CCCOc1ccc(C(=O)CCC(=O)OCC(=O)N(C)c2c(N)n(Cc3ccccc3)c(=O)[nH]c2=O)cc1 | -33 | 1 | 6 | 2 | 38* | 4
COc1ccc2c(c1OC)c(=O)n1c3ccc(OC(C)C(=O)NCCCN4CCOCC4)cc3c3ccnc2c31 (centres undefined) | nt | 2 | nt | nt | 3 | 73*
O=C(c1ccccc1)N1C[C@@H]2[C@H](c3ccccc31)[C@H](CO)N2C(=O)c1ccccn1 | -1 | nt | 0 | nt | nt | -8
COc1ccc(CN(C)C[C@@H]2Oc3ccc(NC(=O)Nc4ccc5c(c4)OCO5)cc3C(=O)N([C@@H](C)CO)C[C@@H]2C)cc1 | -8 | nt | 2 | nt | nt | 9
Cc1noc(C)c1S(=O)(=O)Nc1ccc2c(c1)C(=O)N([C@@H](C)CO)C[C@@H](C)[C@H](CN(C)S(=O)(=O)c1ccc(F)cc1)OCCCC[C@H](C)O2 | 94* | nt | -7 | nt | nt | -5
COCCn1cnc2c(c1=O)c1nc3ccccc3nc1n2/N=C/c1cccc(OC)c1 | -7 | -3 | 1 | -4 | 34* | nt
CC1CN(C(=O)c2cc(S(=O)(=O)N3CCCC3)ccc2Cl)CC(C)O1 (centres undefined) | -4 | -2 | 1 | -5 | -2 | -6
CCCCS(=O)(=O)N1CCCC(C(=O)Oc2ccccc2)C1 (centres undefined) | -13 | nt | 0 | -1 | 66* | 6
O=[N+]([O-])c1c(Nc2ccccc2O)ccc2nonc12 | -8 | -1 | -5 | -13 | 36* | -4
COc1cccc(-c2nn(-c3ccccc3)cc2C(=O)OCC(=O)Nc2ncc(Cl)cc2Cl)c1 | nt | -1 | nt | 0 | -3 | -12
CC1CCCCN1C(=O)COc1ccc(F)cc1 (centres undefined) | -15 | -1 | 2 | 11 | 44* | nt
CC(C)c1cn(CC[C@H]2CC[C@H](NC(=O)Nc3cc(Cl)cc(Cl)c3)[C@@H](CO)O2)nn1 | 3 | nt | -2 | nt | nt | 0
COc1ccc2c3c(n(C)c2c1)[C@H](CO)NCC31CCN(S(=O)(=O)c2cccc(C)c2)CC1 | 55* | nt | 4 | nt | nt | nt
Cc1cccc(Nc2nc(N3CCN(C)CC3)nc(N)c2[N+](=O)[O-])c1 | 0 | -2 | 2 | -7 | 36* | nt
C[C@@H]1CN([C@H](C)CO)C(=O)Cc2cc(NC(=O)CCC(F)(F)F)ccc2O[C@H]1CN(C)C(=O)Nc1ccc2c(c1)OCO2 | 11 | nt | -18 | nt | nt | -9
CO[C@@H]1CN(C)C(=O)c2cc(NC(=O)CC(F)(F)F)ccc2OC[C@@H](C)N(C(=O)C2CCCC2)C[C@H]1C | -48 | nt | 1 | nt | nt | -7
O=C(N/N=C1/CC2C=CCC12)c1ccco1 (centres undefined) | nt | -1 | nt | -4 | nt | nt
COc1ccc(CN2[C@@H](CO)[C@@H]3c4ccccc4N(C(=O)Nc4ccc(F)cc4)C[C@@H]32)cc1 | -13 | nt | 6 | nt | nt | 0
COc1ccc(S(=O)(=O)N(Cc2cc3cc(C)ccc3[nH]c2=O)CC2CCCO2)cc1 (centres undefined) | nt | -1 | nt | -1 | -2 | -12
CCOc1ccc(NC(=S)NCc2nc3ccccc3[nH]2)cc1 | -16 | -4 | 6 | -2 | 7 | nt
SMILES | RAD52 inh | CAL PDZ FP-1 | ERp5 inh | PDI inh | CAL PDZ FP-2 | RAD54 branch
O=C(NCCCN1CCOCC1)c1cccc(S(=O)(=O)Nc2cc(Cl)ccc2Cl)c1 | -7 | -1 | 8 | 6 | 38* | nt
Cc1ccc(OC(=O)Nc2ccccc2)cc1 | 10 | 0 | -1 | 3 | -1 | 6
CCc1ccc2nc(N(CCCN(C)C)C(=O)c3ccc(C(=O)c4ccccc4)cc3)sc2c1 | 49 | -3 | 2 | -8 | -5 | 21
NC(=O)C[C@H]1NC(=O)[C@H](CCC(=O)O)NC(=O)c2cc([N+](=O)[O-])cc(I)c2NCCC[C@@H](C(N)=O)NC1=O | nt | 0 | nt | 2 | -1 | -8
COc1ccc(S(=O)(=O)N2CCCCN3[C@H](CO)[C@H](c4ccc(C5=CCCCC5)cc4)[C@H]3C2)cc1 | 60* | nt | 3 | nt | nt | -6
Cc1ccc2c(CC(=O)N3CCN(S(=O)(=O)c4ccc5c(c4)OCCO5)CC3)coc2c1 | nt | 0 | nt | 11 | 58* | -11
OCCSCC(O)CC(O)c1ccccc1 (centres undefined) | 0 | nt | -3 | nt | nt | -13
C[C@@H]1CCCCO[C@H](CN(C)C(=O)Nc2cccc3ccccc23)[C@H](C)CN([C@@H](C)CO)C(=O)c2cc(NC(=O)Nc3ccc4c(c3)OCO4)ccc2O1 | -14 | nt | 9 | nt | nt | 10
COc1cccc(NC(=O)N2[C@@H]3CNC[C@H]2C3c2ccc(/C=C/c3ccccc3)cc2)c1 (some centres undefined) | 54*! | nt | -1 | nt | nt | nt
Cc1ccnc(N2C(=O)C3C4CC(C(Br)C4Br)C3C2=O)c1 (centres undefined) | nt | -2 | nt | -3 | -2 | nt
CC(=O)OCC12COC3c4ccccc4OC(C)(CC1C)C3C2C (centres undefined) | -12 | 0 | -2 | -3 | 51* | 1
Cc1noc(C)c1S(=O)(=O)Nc1ccc2c(c1)CC(=O)N([C@H](C)CO)C[C@@H](C)[C@@H](CN(C)Cc1ccc3c(c1)OCO3)O2 | -7 | nt | -6 | nt | nt | 7
Cc1c(C(=O)Oc2cccc3cccnc23)oc2ccccc12 | 0 | 0 | -4 | -4 | 39* | -1
CO[C@@H]1CN(C)C(=O)c2cc(NC(=O)CC(F)(F)F)ccc2OC[C@H](C)N(C(=O)c2ccccc2F)C[C@@H]1C | -60 | nt | -1 | nt | nt | nt
O=C1NC(=O)C(CSc2ccccc2)(c2ccccc2)N1 (centres undefined) | -9 | 0 | -4 | -7 | 42* | -5
CCC(=O)Nc1ccc2c(c1)C(=O)N(C)[C@@H]1CC[C@@H](CC(=O)NCC3CC3)O[C@H]1CO2 | 4 | nt | -1 | nt | nt | 8
COc1cc(NC(=O)CN(C)CCOc2ccccc2)c(C)cc1[N+](=O)[O-] | -7 | -1 | 2 | 8 | 42* | -2
Cc1cccc(Nc2nc(N)c([N+](=O)[O-])c(N3CCC(C)CC3)n2)c1 | -4 | 0 | 6 | 0 | -2 | -3
COc1ccc(S(=O)(=O)N(C)C[C@@H]2Oc3ccc(NC(=O)Nc4ccc5c(c4)OCO5)cc3C(=O)N([C@@H](C)CO)C[C@H]2C)cc1 | -5 | nt | 17 | nt | nt | 57*
CCCNC(=O)C[C@H]1CC[C@@H]2[C@H](COc3ccc(NC(=O)CCC)cc3C(=O)N2C)O1 | -7 | nt | -80 | nt | nt | 0
CN1CCN(CC(=O)NN2CC(=O)N(c3ccc(F)cc3)CC2=O)CC1 | -3 | 0 | 3 | 0 | 52* | nt
